According to ChEMBL document CHEMBL4033780, “Lipidated Brartemicin Analogues Are Potent Th1-Stimulating Vaccine Adjuvants” (J Med Chem, 2018):
Activity calls are given as the source filed them. No cut-off for these calls is given here.

Legend:
[1] = organism: Mus musculus; test: Adjuvant activity in immunized C57BL/6 mouse assessed as increase in OVA-specific IgG production in serum at 0.3 umol treated with ovalbumin for 7 days followed by stimulation with OVA for 7 days and restimulation with OVA measured 24 to 48 hrs post OVA challenge; assay type: functional
In short: (§1)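 Sera were taken on days 0, 7 and 14 from C57BL/6 mice sensitized s.c. with emulsion containing OVA 200 μg ± adjuvant 0.3 μmol and footpad-challenged with OVA on day 7. OVA-specific IgG, IgG1, IgG2b and IgG2c were measured by ELISA with HRP-coupled anti-mouse secondaries. EC50 was taken from absorbance at 450 nm plotted against log serum concentration.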

[2] = organism: Mus musculus; test: Adjuvant activity in immunized C57BL/6 mouse assessed as increase in antigen specific IFNgamma production in spelnocytes at 0.3 umol treated with ovalbumin for 7 days followed by stimulation with OVA for 7 days and restimulation with OVA measured 24 to 48 hrs post OVA challenge; assay type: functional, cell-based
In short: (§2)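 C57BL/6 mice (8–12 wk) given s.c. oil-in-water emulsion (mineral oil/Tween-80/PBS 9:1:90) holding OVA 200 μg ± adjuvant 0.3 μmol; controls were OVA alone or no OVA. Footpad challenge with OVA 100 μg on day 7, spleens taken day 14. Splenocytes restimulated with OVA 10, 30 or 100 μg/mL. Cell number read at 450 nm after 3 h with a count reagent; IFN-γ and IL-17 measured by ELISA.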

[3] = organism: Mus musculus; test: Adjuvant activity in immunized C57BL/6 mouse assessed as increase in IL-17 production in spelnocytes at 0.3 umol treated with ovalbumin for 7 days followed by stimulation with OVA for 7 days and restimulation with OVA measured 24 to 48 hrs post OVA challenge; assay type: functional, cell-based; in short: as §2
[4] = biological target: T1, C-type lectin domain family 4 member E (Mus musculus) (UniProt Q9R0Q8); test: Agonist activity at mincle in wild type C57BL/6 mouse GM-CSF derived BMDM assessed as increase in IL-6 release at 0.1 to 1 nmol after 24 hrs by sandwich ELISA
T1 sequence (whole entry): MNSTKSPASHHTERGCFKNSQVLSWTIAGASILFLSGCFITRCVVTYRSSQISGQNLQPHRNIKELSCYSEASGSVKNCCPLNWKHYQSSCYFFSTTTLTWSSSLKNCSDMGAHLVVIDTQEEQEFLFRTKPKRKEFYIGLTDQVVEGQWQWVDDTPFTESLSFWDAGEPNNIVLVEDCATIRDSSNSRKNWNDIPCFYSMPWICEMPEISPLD
In short: (§3)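 Wild-type or Mincle−/− C57BL/6 bone marrow was cultured 8 days with GM-CSF 50 ng/mL in complete RPMI. Macrophages were detached with Acutase and seeded on ligand-coated plates (0.1 or 1 nmol/well); LPS 100 ng/mL was used as comparator. Supernatant was taken at 24 h and TNF, IL-6, IL-1β and MIP-2 measured by sandwich ELISA. Representative of three experiments in triplicate (±SD).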

[5] = biological target: T1, C-type lectin domain family 4 member E (Mus musculus); test: Agonist activity at mincle in wild type C57BL/6 mouse GM-CSF derived BMDM assessed as increase in MIP2 release at 0.1 to 1 nmol after 24 hrs by sandwich ELISA; in short: as §3
[6] = biological target: T1, C-type lectin domain family 4 member E (Mus musculus); test: Agonist activity at mincle in wild type C57BL/6 mouse GM-CSF derived BMDM assessed as increase in TNF release at 0.1 to 1 nmol after 24 hrs by sandwich ELISA; in short: as §3
[7] = system: Th17; test: Immunostimulatory activity in OT-2 TCR transgenic mouse CD4+ Th17 cells co-cultured with C57BL/6 mouse BMDM assessed as increase in ovalbumin-specific IL-17 release at 0.1 nmol after 48 hrs by ELISA; assay type: functional, cell-based
In short: (§4)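 OT-II CD4+ T cells (1×10^5) were cocultured with GM-CSF bone-marrow cells (1×10^4) on wells coated with glycolipid 0.1 nmol/well or isopropanol only, with OVA323–339 peptide at 0, 0.1 or 1 μM. Supernatant was collected after 48 h and IFN-γ and IL-17 measured by ELISA. Representative of two experiments in triplicate (±SD).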

[8] = biological target: T1, C-type lectin domain family 4 member E (Mus musculus); test: Binding affinity to recombinant mouse mincle extracellular domain fused with human IgG Fc expressed in HEK293T cells at 0.1 nmol by ELISA; assay type: cell-based; settings: HEK-293T
[9] = biological target: T2, C-type lectin domain family 4 member E (Homo sapiens) (UniProt Q9ULY5); test: Agonist activity at human mincle coupled with FcRgamma expressed in 2B4-NFAT-GFP reporter cells after 18 hrs by flow cytometric analysis; assay type: cell-based
T2 sequence (whole entry): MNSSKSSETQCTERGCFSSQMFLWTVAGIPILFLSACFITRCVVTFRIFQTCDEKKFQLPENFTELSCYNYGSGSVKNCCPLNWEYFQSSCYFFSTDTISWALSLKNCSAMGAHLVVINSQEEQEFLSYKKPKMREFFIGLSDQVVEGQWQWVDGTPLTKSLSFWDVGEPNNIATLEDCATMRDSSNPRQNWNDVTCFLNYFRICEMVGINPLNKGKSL
In short: (§5)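 2B4 NFAT-GFP reporter cells expressing mouse or human Mincle plus FcRγ were placed on plates coated with ligand at 0.01, 0.1 or 1 nmol/well; cells expressing FcRγ only served as negative control. Ligand was coated from isopropanol, 0.05 mM, and solvent evaporated. After 18 h, cells were harvested, stained with propidium iodide and GFP read by flow cytometry. Mean of three experiments in duplicate (±SEM).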

[10] = biological target: T1, C-type lectin domain family 4 member E (Mus musculus); test: Agonist activity at mouse mincle coupled with FcRgamma expressed in 2B4-NFAT-GFP reporter cells after 18 hrs by flow cytometric analysis; assay type: cell-based; in short: as §5
[11] = system: BMDM; test: Immunostimulatory activity in mincle-/- C57BL/6 mouse GM-CSF derived BMDM assessed as increase in TNF release at […] after 24 hrs by sandwich ELISA method; assay type: functional, cell-based; in short: as §3
[12] = system: BMDM; test: Immunostimulatory activity in mincle-/- C57BL/6 mouse GM-CSF derived BMDM assessed as increase in MIP2 release at […] after 24 hrs by sandwich ELISA method; assay type: functional, cell-based; in short: as §3
[13] = system: BMDM; test: Immunostimulatory activity in mincle-/- C57BL/6 mouse GM-CSF derived BMDM assessed as increase in IL-1beta release at […] after 24 hrs by sandwich ELISA method; assay type: functional, cell-based; in short: as §3
[14] = system: Th1; test: Immunostimulatory activity in OT-2 TCR transgenic mouse CD4+ Th1 cells co-cultured with C57BL/6 mouse BMDM assessed as increase in IFNgamma release at 0.1 nmol after 48 hrs by ELISA; assay type: functional, cell-based; in short: as §4
[15] = organism: Mus musculus; test: Adjuvant activity in immunized C57BL/6 mouse assessed as increase in OVA-specific IgG1 production in serum at 0.3 umol treated with ovalbumin for 7 days followed by stimulation with OVA for 7 days and restimulation with OVA measured 24 to 48 hrs post OVA challenge relative to control; assay type: functional; in short: as §1
[16] = organism: Mus musculus; test: Adjuvant activity in immunized C57BL/6 mouse assessed as increase in OVA-specific IgG2c production in serum at 0.3 umol treated with ovalbumin for 7 days followed by stimulation with OVA for 7 days and restimulation with OVA measured 24 to 48 hrs post OVA challenge relative to control; assay type: functional
[17] = organism: Mus musculus; test: Adjuvant activity in immunized C57BL/6 mouse assessed as increase in splenocyte number at 0.3 umol treated with ovalbumin for 7 days followed by stimulation with OVA for 7 days and restimulation with OVA measured 24 to 48 hrs post OVA challenge; assay type: functional; in short: as §2

Activity [4]: Active
Activity [5]: Active
Activity [6]: Active
Activity [8]: Active
Activity [9]: Dose-dependent effect
Activity [10]: Dose-dependent effect
SMILES: CCCCCCCCCCCCCCCCCCOc1ccc(C(=O)OC[C@H]2O[C@H](O[C@H]3O[C@H](COC(=O)c4ccc(OCCCCCCCCCCCCCCCCCC)cc4O)[C@@H](O)[C@H](O)[C@H]3O)[C@H](O)[C@@H](O)[C@@H]2O)c(O)c1
Activity [1]: Active
Activity [2]: Active
Activity [3]: inactive
Activity [7]: Active
Activity [11]: inactive
Activity [12]: inactive
Activity [13]: inactive
Activity [14]: inactive
fold change (FC) [15]: 2
fold change (FC) [16]: 3
Activity [17]: Active
